# From ChEMBL document CHEMBL5620435, “Elucidating the Mechanism of Metabolism of Cannabichromene by Human Cytochrome P450s” (J Nat Prod, 2024)
# pKi: −log10 of the molar value. Activity calls are given as the source filed them. The calls are words filed in the database; no cut-off is given here.
# Columns and labels:
# [1] = system: BV-2; assay: Cytotoxicity against mouse BV-2 cells assessed as reduction in cell viability at 0.1 to 5 uM incubated for 24 hrs by MTT assay; format: toxicity, cell-based; details: bv-2, 24 h, dose 0.1-5 µM
# In short: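 BV-2 cells were seeded at about 10 000/well and grown for 24 h. They were preincubated 4 h with cannabinoids at 0.1, 1.0, 2.5 or 5.0 μM (0.1% ethanol), then held 24 h with or without LPS (25 ng/mL). MTT reagent was added for 4 h at 37 °C, the formazan was dissolved, and absorbance was read at 570 nm.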
# [2] = system: BV-2; assay: Antiinflammatory activity in LPS-induced mouse BV-2 cells assessed as reduction in IL-6 production preincubated for 4 hrs followed by LPS stimulation for 24 hrs by ELISA; format: functional, cell-based; details: dose 0.1-5 µM, time 28.0 hrs
# In short: (§1)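 BV-2 microglia in high-glucose DMEM with 5% heat-inactivated FBS, 37 °C, 5% CO2. Cells (50 000/well) were pretreated with cannabinoids at 0.1, 1.0, 2.5 or 5.0 μM (ethanol 0.1% final) for 4 h, then stimulated with LPS (25 ng/mL) for 24 h. Medium was collected. NO was read by Griess assay at 540 nm against a sodium nitrite calibration curve. IL-6, TNFα and Arg1 were measured by ELISA.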
# [3] = system: BV-2; assay: Antiinflammatory activity in LPS-induced mouse BV-2 cells assessed as reduction in NO production preincubated for 4 hrs followed by LPS stimulation for 24 hrs by Griess reagent based assay; format: functional, cell-based; details: dose 0.1-5 µM, time 28.0 hrs; in short: as §1
# [4] = system: BV-2; assay: Antiinflammatory activity in LPS-induced mouse BV-2 cells assessed as reduction in TNF-alpha production preincubated for 4 hrs followed by LPS stimulation for 24 hrs by ELISA; format: functional, cell-based; details: dose 0.1-5 µM, time 28.0 hrs; in short: as §1
# [5] = system: BV-2; assay: Antiinflammatory activity in LPS-induced mouse BV-2 cells assessed as increase in Arg-1 production preincubated for 4 hrs followed by LPS stimulation for 24 hrs by ELISA; format: functional, cell-based; details: dose 0.1-5 µM, time 28.0 hrs; in short: as §1
# [6] = system: BV-2; assay: Antiinflammatory activity in LPS-induced mouse BV-2 cells assessed as reduction in NO production at 0.1 to 5 uM preincubated for 4 hrs followed by LPS stimulation for 24 hrs by Griess reagent based assay; format: functional, cell-based; details: dose 0.1-5 µM, time 28.0 hrs; in short: as §1
# [7] = system: BV-2; assay: Antiinflammatory activity in LPS-induced mouse BV-2 cells assessed as reduction in IL-6 production at 0.1 to 5 uM preincubated for 4 hrs followed by LPS stimulation for 24 hrs by ELISA; format: functional, cell-based; details: dose 0.1-5 µM, time 28.0 hrs; in short: as §1
# [8] = system: BV-2; assay: Antiinflammatory activity in LPS-induced mouse BV-2 cells assessed as reduction in TNF-alpha production at 0.1 to 5 uM preincubated for 4 hrs followed by LPS stimulation for 24 hrs by ELISA; format: functional, cell-based; details: dose 0.1-5 µM, time 28.0 hrs; in short: as §1
# [9] = target: Cannabinoid receptor 1 (Homo sapiens, UniProt P21554); assay: Displacement of d [3H]CP-55,940 from CBR1 (unknown origin) expressed in Sf9 cell membrane assessed as inhibition constant by Topcount scintillation counting analysis; format: cell membranes
# Cannabinoid receptor 1, sequence (P21554 whole entry): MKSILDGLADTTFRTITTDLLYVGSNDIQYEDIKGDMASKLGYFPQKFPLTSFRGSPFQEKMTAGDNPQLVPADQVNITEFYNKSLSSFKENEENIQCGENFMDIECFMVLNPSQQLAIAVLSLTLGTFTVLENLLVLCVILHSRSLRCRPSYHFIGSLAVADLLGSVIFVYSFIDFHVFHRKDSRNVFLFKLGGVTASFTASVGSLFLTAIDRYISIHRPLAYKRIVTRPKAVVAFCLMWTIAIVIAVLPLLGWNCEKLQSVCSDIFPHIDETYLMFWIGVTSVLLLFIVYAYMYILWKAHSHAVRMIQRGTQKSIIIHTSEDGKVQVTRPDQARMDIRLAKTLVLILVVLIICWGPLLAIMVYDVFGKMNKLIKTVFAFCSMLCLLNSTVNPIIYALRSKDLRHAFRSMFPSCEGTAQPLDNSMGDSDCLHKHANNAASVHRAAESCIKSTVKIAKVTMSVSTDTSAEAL
# [10] = target: Cannabinoid receptor 2 (Homo sapiens, UniProt P34972); assay: Binding affinity to CBR2 (unknown origin)
# Cannabinoid receptor 2, sequence (P34972 whole entry): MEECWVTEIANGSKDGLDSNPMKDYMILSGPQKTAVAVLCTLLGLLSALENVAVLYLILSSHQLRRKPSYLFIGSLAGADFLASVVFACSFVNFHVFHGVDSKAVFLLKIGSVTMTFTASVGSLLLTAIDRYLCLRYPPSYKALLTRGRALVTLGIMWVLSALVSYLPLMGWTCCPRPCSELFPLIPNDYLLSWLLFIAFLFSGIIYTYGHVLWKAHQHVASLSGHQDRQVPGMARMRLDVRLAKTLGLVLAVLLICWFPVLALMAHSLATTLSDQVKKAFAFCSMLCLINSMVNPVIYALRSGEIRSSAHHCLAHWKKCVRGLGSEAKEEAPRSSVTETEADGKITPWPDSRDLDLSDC
# [11] = Drug metabolism in C57BL/6J mouse plasma assessed as (E)-2-(5-hydroxy-4-methylpent-3-en-1-yl)-2-methyl-7-pentyl-2H-chromen-5-ol metabolite formation at 20 mg/kg, iv administered via tail vein measured after 0.5 hrs by LC/MS/MS analysis; format: ADME, organism-based; details: in vivo
# In short: (§2)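 Female C57BL/6J mice, 8–10 weeks old, received CBC at 20 mg/kg in PBS with 6% Tween-80, IV via the tail vein or IP (n = 3 per route). Blood was taken terminally by cardiac puncture into heparin at 0.5 and 2 h. Plasma (200 μL) was extracted with hexane/ethyl acetate (80:20). CBC and metabolites were quantified by targeted LC-MS/MS (C6-phenyl column, positive ESI) as means ±SE.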
# [12] = Drug metabolism in C57BL/6J mouse plasma assessed as (E)-2-(5-hydroxy-4-methylpent-3-en-1-yl)-2-methyl-7-pentyl-2H-chromen-5-ol metabolite formation at 20 mg/kg, ip measured after 0.5 hrs by LC/MS/MS analysis; format: ADME, organism-based; details: in vivo; in short: as §2
# [13] = Drug metabolism in C57BL/6J mouse plasma assessed as (E)-2-(5-hydroxy-4-methylpent-3-en-1-yl)-2-methyl-7-pentyl-2H-chromen-5-ol metabolite formation at 20 mg/kg, iv administered via tail vein measured after 2 hrs by LC/MS/MS analysis; format: ADME, organism-based; details: in vivo; in short: as §2
# [14] = Drug metabolism in C57BL/6J mouse plasma assessed as (E)-2-(5-hydroxy-4-methylpent-3-en-1-yl)-2-methyl-7-pentyl-2H-chromen-5-ol metabolite formation at 20 mg/kg, ip measured after 2 hrs by LC/MS/MS analysis; format: ADME, organism-based; details: in vivo; in short: as §2
# [15] = target: T1, Cytochrome P450 2J2 (Homo sapiens, UniProt P51589); assay: Drug metabolism assessed as ratio of CYP2J2 (unknown origin) mediated (E)-2-(5-hydroxy-4-methylpent-3-en-1-yl)-2-methyl-7-pentyl-2H-chromen-5-ol formation to 2-(2-(3,3-dimethyloxiran-2-yl)ethyl)-2-methyl-7-pentyl-2H-chromen-5-ol formation; format: ADME
# T1 sequence (P51589 whole entry): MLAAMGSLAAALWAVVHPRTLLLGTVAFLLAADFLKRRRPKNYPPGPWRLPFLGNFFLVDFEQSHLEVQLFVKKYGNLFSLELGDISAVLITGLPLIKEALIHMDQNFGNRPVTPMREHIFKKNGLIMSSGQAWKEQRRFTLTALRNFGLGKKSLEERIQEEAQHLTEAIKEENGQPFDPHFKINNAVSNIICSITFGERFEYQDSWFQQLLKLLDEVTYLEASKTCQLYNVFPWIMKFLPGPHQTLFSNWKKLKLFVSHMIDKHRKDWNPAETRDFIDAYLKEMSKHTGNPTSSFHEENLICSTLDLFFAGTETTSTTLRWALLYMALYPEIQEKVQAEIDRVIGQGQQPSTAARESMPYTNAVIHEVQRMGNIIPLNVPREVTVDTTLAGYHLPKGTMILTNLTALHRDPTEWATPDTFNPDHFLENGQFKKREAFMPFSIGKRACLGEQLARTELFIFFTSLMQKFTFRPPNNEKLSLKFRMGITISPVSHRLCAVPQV
# In short: (§3)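 Recombinant CYP (0.5 μM final) was reconstituted in POPC:POPS (8:2) with CPR (0.6 μM) in 0.1 M potassium phosphate pH 7.4. CBC (5–80 μM) was preincubated 10 min at 37 °C and the reaction started with NADPH. Products were extracted three times with hexane/ethyl acetate (80:20), dried, resuspended in ethanol and analysed by LC-MS/MS.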
# [16] = target: T2, Cytochrome P450 2C8 (Homo sapiens, UniProt P10632); assay: Drug metabolism assessed as ratio of CYP2C8 (unknown origin) mediated (E)-2-(5-hydroxy-4-methylpent-3-en-1-yl)-2-methyl-7-pentyl-2H-chromen-5-ol formation to 2-(2-(3,3-dimethyloxiran-2-yl)ethyl)-2-methyl-7-pentyl-2H-chromen-5-ol formation; format: ADME; in short: as §3
# T2 sequence (P10632 whole entry): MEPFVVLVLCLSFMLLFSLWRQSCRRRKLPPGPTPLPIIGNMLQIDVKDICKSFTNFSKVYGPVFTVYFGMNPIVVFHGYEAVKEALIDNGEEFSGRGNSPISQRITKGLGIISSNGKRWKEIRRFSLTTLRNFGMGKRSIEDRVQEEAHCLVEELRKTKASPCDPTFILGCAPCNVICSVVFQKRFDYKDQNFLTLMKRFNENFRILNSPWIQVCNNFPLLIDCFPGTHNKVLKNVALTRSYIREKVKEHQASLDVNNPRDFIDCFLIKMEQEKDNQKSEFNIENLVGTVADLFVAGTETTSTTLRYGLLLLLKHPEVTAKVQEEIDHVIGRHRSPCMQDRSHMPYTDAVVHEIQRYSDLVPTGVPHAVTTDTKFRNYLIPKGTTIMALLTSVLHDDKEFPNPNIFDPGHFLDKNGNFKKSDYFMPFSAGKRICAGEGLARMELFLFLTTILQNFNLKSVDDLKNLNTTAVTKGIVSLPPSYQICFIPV
# [17] = target: T1, Cytochrome P450 2J2; assay: Binding affinity to CYP2J2 (unknown origin) assessed as fold increase in apparent dissociation constant by spectroscopic titration analysis in presence of cytochrome P450 reductase; format: ADME
# In short: (§4)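 His-tagged CYPs were expressed in E. coli and Ni-NTA purified. Buffer-exchanged CYP was in 0.1 M phosphate pH 7.4. CPR was added and the pair was preincubated 5 min; final protein was 5–6 μM each. CBC (ethanol stock, ≤1% final) was titrated 0–100 μM with 5 min at 37 °C per step. The Soret shift from ~417 to ~390 nm was recorded as a difference spectrum. Kd(app) came from a one-site binding fit and was compared with CYP alone (4–5 μM protein).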
# [18] = target: Cytochrome P450 2D6 (Homo sapiens, UniProt P10635); assay: Binding affinity to CYP2D6 (unknown origin) assessed as fold increase in apparent dissociation constant by spectroscopic titration analysis in presence of cytochrome P450 reductase; format: ADME; in short: as §4
# Cytochrome P450 2D6, sequence (P10635 whole entry): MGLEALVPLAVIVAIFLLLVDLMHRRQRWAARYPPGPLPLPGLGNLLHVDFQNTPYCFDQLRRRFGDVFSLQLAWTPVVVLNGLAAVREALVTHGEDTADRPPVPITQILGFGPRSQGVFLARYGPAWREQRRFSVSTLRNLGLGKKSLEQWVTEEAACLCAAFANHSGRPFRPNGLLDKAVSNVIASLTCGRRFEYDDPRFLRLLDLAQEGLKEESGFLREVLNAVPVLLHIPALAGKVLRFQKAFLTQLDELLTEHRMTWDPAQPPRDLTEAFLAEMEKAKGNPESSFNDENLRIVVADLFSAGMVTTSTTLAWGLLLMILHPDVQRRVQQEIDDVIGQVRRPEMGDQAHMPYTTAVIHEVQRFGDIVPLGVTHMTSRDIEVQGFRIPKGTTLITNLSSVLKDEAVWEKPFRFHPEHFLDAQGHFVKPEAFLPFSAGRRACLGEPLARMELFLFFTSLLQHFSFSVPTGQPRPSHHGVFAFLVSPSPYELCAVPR
# [19] = target: T2, Cytochrome P450 2C8; assay: Binding affinity to CYP2C8 (unknown origin) assessed as fold increase in apparent dissociation constant by spectroscopic titration analysis in presence of cytochrome P450 reductase; format: ADME; in short: as §4
# [20] = target: Cytochrome P450 3A4 (Homo sapiens, UniProt P08684); assay: Binding affinity to CYP3A4 (unknown origin) assessed as fold increase in apparent dissociation constant by spectroscopic titration analysis in presence of cytochrome P450 reductase; format: ADME; in short: as §4
# Cytochrome P450 3A4, sequence (P08684 whole entry): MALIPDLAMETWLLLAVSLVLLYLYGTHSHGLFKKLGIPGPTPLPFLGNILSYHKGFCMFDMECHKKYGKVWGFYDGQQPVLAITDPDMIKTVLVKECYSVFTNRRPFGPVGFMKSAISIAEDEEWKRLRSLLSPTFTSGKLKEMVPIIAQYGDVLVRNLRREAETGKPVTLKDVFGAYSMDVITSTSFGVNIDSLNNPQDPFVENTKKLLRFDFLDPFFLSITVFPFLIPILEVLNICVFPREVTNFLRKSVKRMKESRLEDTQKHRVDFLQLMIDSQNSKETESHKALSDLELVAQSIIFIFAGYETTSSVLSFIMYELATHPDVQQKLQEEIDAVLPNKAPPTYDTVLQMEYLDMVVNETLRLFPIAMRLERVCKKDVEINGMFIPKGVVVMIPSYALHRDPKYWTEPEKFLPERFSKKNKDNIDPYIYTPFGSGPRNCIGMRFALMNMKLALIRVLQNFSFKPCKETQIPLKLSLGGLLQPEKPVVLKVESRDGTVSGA
# [21] = Drug metabolism assessed as benzylic hydroxylation mediated 7-(1-hydroxypentyl)-2-methyl-2-(4-methylpent-3-en-1-yl)-2H-chromen-5-ol metabolite formation; format: ADME; details: 40 min, dose 5-80 µM
# In short: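 Pooled human liver microsomes (mixed-gender, 50 donors) gave 0.4 μM CYP final in 0.1 M phosphate pH 7.4. CBC 40 μM final was preincubated 10 min. NADPH 1 mM final was added and the reaction ran 30 min at 37 °C. It was quenched and extracted three times with hexane/ethyl acetate (80:20), dried, resuspended in 95% ethanol and analysed by LC-MS (C18, positive ESI).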
# [22] = Stability in C57BL/6J mouse plasma assessed as compound consumption by measuring reduction in parent compound level at 20 mg/kg, ip measured after 0.5 to 2 hrs by LC-MS/MS analysis; format: ADME, organism-based; details: in vivo, time 0.5-2 hrs; in short: as §2
# [23] = Drug metabolism in C57BL/6J mouse plasma assessed as 2-(2-(3,3-dimethyloxiran-2-yl)ethyl)-2-methyl-7-pentyl-2H-chromen-5-ol metabolite formation at 20 mg/kg, ip measured after 0.5 to 2 hrs by LC/MS/MS analysis; format: ADME, organism-based; details: in vivo, time 0.5-2 hrs; in short: as §2
# [24] = Drug metabolism in C57BL/6J mouse plasma assessed as 2-(2-(3,3-dimethyloxiran-2-yl)ethyl)-2-methyl-7-pentyl-2H-chromen-5-ol metabolite formation at 20 mg/kg, iv administered via tail vein measured after 0.5 to 2 hrs by LC/MS/MS analysis; format: ADME, organism-based; details: in vivo, time 0.5-2 hrs; in short: as §2
# [25] = Drug metabolism in C57BL/6J mouse plasma assessed as 5-(5-hydroxy-2-methyl-7-pentyl-2H-chromen-2-yl)-2-methylpentane-2,3-diol metabolite formation at 20 mg/kg, iv administered via tail vein measured after 0.5 to 2 hrs by LC/MS/MS analysis; format: ADME, organism-based; details: in vivo, time 0.5-2 hrs; in short: as §2
# [26] = Drug metabolism in C57BL/6J mouse plasma assessed as 5-(5-hydroxy-2-methyl-7-pentyl-2H-chromen-2-yl)-2-methylpentane-2,3-diol metabolite formation at 20 mg/kg, ip measured after 0.5 to 2 hrs by LC/MS/MS analysis; format: ADME, organism-based; details: in vivo, time 0.5-2 hrs; in short: as §2
smiles,measurement,setting,value
CCCCCc1cc(O)c2c(c1)OC(C)(CCC1OC1(C)C)C=C2 (stereo not drawn),Activity,[1],Non-Toxic
same,Activity,[2],Active
CCCCCc1cc(O)c2c(c1)OC(C)(CCC(O)C(C)(C)O)C=C2 (stereo not drawn),Activity,[3],Dose-Dependent Effect
same,Activity,[4],Dose-Dependent Effect
same,Activity,[5],Dose-Dependent Effect
same,Activity,[1],Non-Toxic
same,Activity,[2],Active
CCCCCc1cc(O)c2c(c1)OC(C)(CC/C=C(\C)CO)C=C2 (stereo not drawn),Activity,[1],Non-Toxic
same,Activity,[6],inactive
same,Activity,[7],inactive
same,Activity,[8],inactive
C=C(C)C(O)CCC1(C)C=Cc2c(O)cc(CCCCC)cc2O1 (stereo not drawn),Activity,[3],Dose-Dependent Effect
same,Activity,[4],Dose-Dependent Effect
same,Activity,[1],Non-Toxic
same,Activity,[2],Active
CCCCCc1cc(O)c2c(c1)OC(C)(CCC=C(C)C)C=C2 (stereo not drawn) [CANNABICHROMENE],pKi,[9],~6.15
same,pKi,[10],~7.00
same,Drug metabolism,[11],Metabolite_Detected
same,Drug metabolism,[12],Metabolite_Detected
same,Drug metabolism,[13],Metabolite_Notdetected
same,Drug metabolism,[14],Metabolite_Notdetected
same,Activity,[1],Non-Toxic
same,Ratio,[15],~ 50
same,Ratio,[16],~ 5
same,fold change (FC),[17],3
same,fold change (FC),[18],3
same,fold change (FC),[19],5
same,fold change (FC),[20],5
same,Drug metabolism,[21],Metabolite_Detected
same,Drug metabolism,[22],Metabolite_Detected
same,Drug metabolism,[23],Metabolite_Detected
same,Drug metabolism,[24],Metabolite_Detected
same,Drug metabolism,[25],Metabolite_Detected
same,Drug metabolism,[26],Metabolite_Detected
CCCCC(O)c1cc(O)c2c(c1)OC(C)(CCC=C(C)C)C=C2 (stereo not drawn),Activity,[4],Dose-Dependent Effect
same,Activity,[5],Dose-Dependent Effect
same,Activity,[1],Non-Toxic
same,Activity,[2],Active
